Results published in ChEMBL document CHEMBL2384901, “Synthesis and biology of oligoethylene glycol linked naphthoxylosides” (Bioorg Med Chem, 2013).

Key:
HCC70 [1] = experiment: Induction of heparan sulphate synthesis in human HCC70 cells assessed as proportion of heparan sulphate of total GAGs; type: functional; parameters: concentration or dose not given beside the values
Outline: (§1)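 Xyloside-primed [35S]sulfate material was pooled from Superose 6 fractions, 35–51 for HCC70 and 34–51 for CCD-1095Sk. HS was cleaved by deaminative HNO2 at pH 1.5, then the digest was re-separated by gel permeation. Radioactivity was measured by β-counting.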

[2] = Cytotoxicity against human CCD-1095SK cells assessed as growth inhibition after 96 hrs by crystal violet staining assay; type: cell-based; settings: read-out: ED50
Outline: (§2)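 Cells plated at 5000/well in MEM Earle's or RPMI-1640 with 10% FBS. After 24 h, medium changed to Ham's F-12 with insulin (10 µg/mL), transferrin (25 µg/mL), 1% L-glutamine, 10 ng/mL EGF and xylosides at 5–500 µM, for 96 h. Cells fixed in 0.25% glutaraldehyde and stained with 0.1% crystal violet. Lysed in 1% Triton X-100; A595 read. ED50 reported.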

[3] = Induction of heparan sulphate synthesis in human CCD-1095SK cells assessed as proportion of heparan sulphate of total GAGs; type: functional; parameters: concentration or dose not given beside the values; outline: as §1
[4] = Induction of glycosaminoglycan synthesis in human CCD-1095SK cells assessed as [35S]sulfate incorporation at 100 uM after 24 hrs by bata counting analysis relative to untreated control
HCC70 [5] = experiment: Cytotoxicity against human HCC70 cells assessed as growth inhibition after 96 hrs by crystal violet staining assay; type: functional; settings: HCC70, 96 h, read-out: ED50 (the source's name); outline: as §2
HCC70 [6] = experiment: Induction of glycosaminoglycan synthesis in human HCC70 cells assessed as [35S]sulfate incorporation at 100 uM after 24 hrs by bata counting analysis relative to untreated control

SMILES	Activity (HCC70 [1]) [%]	GI50 at 96 h [2] [µM]	Activity [3] [%]	fold change (FC) [4]	EC50 (HCC70 [5]) [µM]	fold change (FC) (HCC70 [6])
O[C@@H]1[C@@H](O)[C@H](OCCOCCOc2ccc3ccccc3c2)OC[C@H]1O	5	150	2	80	129	29
O[C@@H]1[C@@H](O)[C@H](OCCOc2ccc3ccccc3c2)OC[C@H]1O	9	140	3	79	221	26
Oc1ccc2cc(CO[C@@H]3OC[C@@H](O)[C@H](O)[C@H]3O)ccc2c1	14	223	7	98	282	42
O[C@@H]1[C@@H](O)[C@H](Oc2ccc3ccccc3c2)OC[C@H]1O	9	152	3	24	243	16
Oc1ccc2cc(O[C@@H]3OC[C@@H](O)[C@H](O)[C@H]3O)ccc2c1	28	258	6	74	7	37
O[C@@H]1[C@@H](O)[C@H](OCc2ccc3ccccc3c2)OC[C@H]1O	14	298	7	55	267	31
O[C@@H]1[C@@H](O)[C@H](OCCOCCOCCOc2ccc3ccccc3c2)OC[C@H]1O	15	70	20	74	87	21
Oc1ccc2cc(OCCO[C@@H]3OC[C@@H](O)[C@H](O)[C@H]3O)ccc2c1	34	280	26	90	178	29
